Some results are limits rather than exact numbers.

For one assay, the species on record is Bos taurus. Nature of the assay: Inhibition of [Fe(2+)]/ascorbate-induced oxidation of bovine heart membranes(antioxidant BHMLO). Format: functional.
Details: not given
The procedure, abridged:
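Bovine heart membranes (KCl-washed, 100000g pellet, 20 mg/mL protein stock in 25 mM HEPES/150 mM NaCl pH 7.4) were preincubated with compound for 30 min at 37 °C. Peroxidation was started with FeCl2/ascorbic acid and run for 15 min at 21 °C. TBARS were developed by heating at 80 °C and read at 540 nm against a malonaldehyde bis(dimethyl acetal) standard curve. IC50 by linear regression.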
As usually defined, the IC50 is the concentration that gives 50% inhibition. In the case of `COc1ccc2cc(C(C)C(=O)OCCC3(C)CCc4c(C)c(OC(C)=O)c(C)c(C)c4O3)ccc2c1` (stereo not drawn), inhibition was half-maximal at 4.5 µM (IC50).
The compound `COc1ccc2cc([C@H](C)C(=O)OCC[C@]3(C)CCc4c(C)c(O)c(C)c(C)c4O3)ccc2c1` showed a concentration for half-maximal inhibition (IC50) of 9.6 µM.
`Cc1c(C)c2c(c(C)c1O)CCC(C)(CCO)O2` (stereo not drawn) returned a concentration for half-maximal inhibition (IC50) of 3.82 µM.
As to `COc1ccc2cc(C(C)C(=O)OCC3(C)Cc4c(C)c(O)c(C)c(C)c4O3)ccc2c1` (stereo not drawn), the IC50 was determined as 4.83 µM.
In the case of `COc1ccc2cc(C(C)C(=O)NCCC3(C)Cc4c(C)c(O)c(C)c(C)c4O3)ccc2c1` (stereo not drawn), the IC50 was 5.6 µM.
Consider VITAMIN E [listing 1 of 2 here], for which the half-maximal inhibitory concentration (IC50) was 5170 µM.
On to `COc1ccc2cc([C@H](C)C(=O)NCC3(C)CCc4c(C)c(O)c(C)c(C)c4O3)ccc2c1` (stereo partly drawn), for which the concentration for half-maximal inhibition (IC50) came out at 2.5 µM.
Take `COc1ccc2cc([C@H](C)C(=O)OCCC3(C)Cc4c(C)c(O)c(C)c(C)c4O3)ccc2c1` (stereo in doubt; 2b): inhibition was half-maximal at 5.2 µM (IC50).
As to `COc1ccc2cc(C(C)C(=O)NCCC3(C)CCc4c(C)c(O)c(C)c(C)c4O3)ccc2c1` (stereo not drawn), half-maximal inhibition (IC50) required 4.67 µM.
Regarding `COc1ccc2cc(C(C)C(=O)OCCC3(C)CCc4c(C)c(OC)c(C)c(C)c4O3)ccc2c1` (stereo not drawn), the IC50 stood at 14000 µM.
Same read-out and setting: under `Cc1c(C)c2c(c(C)c1O)CCC(C)(C(=O)O)O2` (stereo not drawn) [TROLOX] stands 25.6 µM; under `COc1ccc2cc([C@H](C)C(=O)OCCC3(C)CCc4c(C)c(O)c(C)c(C)c4O3)ccc2c1` (stereo partly drawn), 7.66 µM; under `COc1ccc2cc(C(C)C(=O)OCC3(C)CCc4c(C)c(O)c(C)c(C)c4O3)ccc2c1` (stereo not drawn), 4.36 µM.
`COc1ccc2cc(C(C)C(=O)OCC[C@@]3(C)CCc4c(C)c(O)c(C)c(C)c4O3)ccc2c1` (single isomer, unassigned) showed a half-inhibitory concentration (IC50) of 11.6 µM.
For `COc1ccc2cc([C@H](C)C(=O)OCC3(C)COc4c(C)c(C)c(O)c(C)c43)ccc2c1` (stereo partly drawn), the IC50 is 5.2 µM.
Same read-out and setting: under `COc1ccc2cc([C@H](C)C(=O)OCCC3(C)Cc4c(C)c(O)c(C)c(C)c4O3)ccc2c1` (stereo in doubt; 2a) stands 4.87 µM; under `COc1ccc2cc([C@H](C)C(=O)OCCC3(C)Cc4c(C)c(O)c(C)c(C)c4O3)ccc2c1` (stereo in doubt; 2c), 5.1 µM; under `COc1ccc2cc(C(C)C(=O)NCC3(C)CCc4c(C)c(OC(C)=O)c(C)c(C)c4O3)ccc2c1` (stereo not drawn), 1.6 µM.
In the case of `COc1ccc2cc(C(C)C(=O)NCC3(C)CCc4c(C)c(O)c(C)c(C)c4O3)ccc2c1` (stereo not drawn), the IC50 is 3.99 µM.
`COc1ccc2cc([C@H](C)COC(=O)CC3(C)CCc4c(C)c(O)c(C)c(C)c4O3)ccc2c1` (stereo partly drawn) yielded an IC50 of 4.4 µM.
In the case of `COc1ccc2cc([C@@H](C)C(=O)NCC3(C)CCc4c(C)c(O)c(C)c(C)c4O3)ccc2c1` (stereo partly drawn), half-maximal inhibition (IC50) was put at 4.8 µM.
`COc1ccc2cc(CC(=O)OCCC3(C)CCc4c(C)c(O)c(C)c(C)c4O3)ccc2c1` (stereo not drawn) gave an IC50 of 4.5 µM.

System in a further assay: not listed separately
The assay is described as follows: Inhibition of proliferation measured by inhibition of [3H]thymidine incorporation by HMVEC-L cells. Format: functional, cell-based, Homo sapiens.
Details: not given
The procedure, abridged: (§1)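 Human lung microvascular endothelial cells (HMVEC-L, donor, passages 3–9) were grown in EGM-MV to 75–90% confluence. Cells were given compound in fresh medium at 37 °C for 18 h, then pulsed 6 h with [3H]thymidine (2.5 μCi per 200 μL). TCA-precipitated DNA was solubilised in SDS and counted by liquid scintillation. IC50 by linear regression, or % inhibition at the stated concentration.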
Consider `COc1ccc2cc([C@H](C)C(=O)O)ccc2c1` [NAPROXEN], for which the IC50 is above 50 µM.
For `COc1ccc2cc(C(C)C(=O)OCCC3(C)CCc4c(C)c(OC(C)=O)c(C)c(C)c4O3)ccc2c1` (stereo not drawn), inhibition was half-maximal at 11.5 µM (IC50).
As for `COc1ccc2cc([C@H](C)C(=O)OCC[C@]3(C)CCc4c(C)c(O)c(C)c(C)c4O3)ccc2c1`, the concentration for half-maximal inhibition (IC50) came out at 16.4 µM.
Turning to `COc1ccc2cc(C(C)C(=O)OCC3(C)Cc4c(C)c(O)c(C)c(C)c4O3)ccc2c1` (stereo not drawn), the IC50 was found to be 7.3 µM.
In turn, `COc1ccc2cc(C(C)C(=O)NCCC3(C)Cc4c(C)c(O)c(C)c(C)c4O3)ccc2c1` (stereo not drawn) yielded an IC50 of 1.9 µM.
Compound `COc1ccc2cc([C@H](C)C(=O)NCC3(C)CCc4c(C)c(O)c(C)c(C)c4O3)ccc2c1` (stereo partly drawn) yielded an IC50 of 4.3 µM.
On to `COc1ccc2cc([C@H](C)C(=O)OCCC3(C)Cc4c(C)c(O)c(C)c(C)c4O3)ccc2c1` (stereo in doubt; 2b), for which the IC50 came to 16.6 µM.
`COc1ccc2cc(C(C)C(=O)NCCC3(C)CCc4c(C)c(O)c(C)c(C)c4O3)ccc2c1` (stereo not drawn) had a 50% inhibitory concentration (IC50) of 7.4 µM.
As to `COc1ccc2cc(C(C)C(=O)OCCC3(C)CCc4c(C)c(OC)c(C)c(C)c4O3)ccc2c1` (stereo not drawn), 25 µM corresponded to half-maximal inhibition (IC50).
The same measure, in the same setting: the result for `COc1ccc2cc([C@H](C)C(=O)OCCC3(C)CCc4c(C)c(O)c(C)c(C)c4O3)ccc2c1` (stereo partly drawn) reads 12.9 µM.
`COc1ccc2cc(C(C)C(=O)OCC3(C)CCc4c(C)c(O)c(C)c(C)c4O3)ccc2c1` (stereo not drawn) registered an IC50 of 11.3 µM.
Consider `COc1ccc2cc(C(C)C(=O)OCC[C@@]3(C)CCc4c(C)c(O)c(C)c(C)c4O3)ccc2c1` (single isomer, unassigned), for which half-maximal inhibition (IC50) required 11.7 µM.
In turn, `COc1ccc2cc([C@H](C)C(=O)OCC3(C)COc4c(C)c(C)c(O)c(C)c43)ccc2c1` (stereo partly drawn) came in with an IC50 of 19 µM.
`COc1ccc2cc([C@H](C)C(=O)OCCC3(C)Cc4c(C)c(O)c(C)c(C)c4O3)ccc2c1` (stereo in doubt; 2a) returned an IC50 of 9.1 µM.
For `COc1ccc2cc([C@H](C)C(=O)OCCC3(C)Cc4c(C)c(O)c(C)c(C)c4O3)ccc2c1` (stereo in doubt; 2c), the IC50 worked out at 16.4 µM.
In turn, `COc1ccc2cc(C(C)C(=O)NCC3(C)CCc4c(C)c(OC(C)=O)c(C)c(C)c4O3)ccc2c1` (stereo not drawn) registered an IC50 of 3.3 µM.
`COc1ccc2cc(C(C)C(=O)NCC3(C)CCc4c(C)c(O)c(C)c(C)c4O3)ccc2c1` (stereo not drawn) came in with a concentration for half-maximal inhibition (IC50) of 4.3 µM.
`COc1ccc2cc([C@H](C)C(=O)NCC3(C)CCc4c(C)c(OC(C)=O)c(C)c(C)c4O3)ccc2c1` (stereo partly drawn) came in with an IC50 of 4 µM.
With `COc1ccc2cc([C@H](C)COC(=O)CC3(C)CCc4c(C)c(O)c(C)c(C)c4O3)ccc2c1` (stereo partly drawn), the IC50 is 12 µM.
`COc1ccc2cc([C@@H](C)C(=O)OCC[C@@]3(C)CCc4c(C)c(O)c(C)c(C)c4O3)ccc2c1` showed a half-inhibitory concentration (IC50) of 22 µM.
Same read-out and setting: under `COc1ccc2cc([C@@H](C)C(=O)NCC3(C)CCc4c(C)c(O)c(C)c(C)c4O3)ccc2c1` (stereo partly drawn) stands 4.5 µM.

System in another assay: not listed separately
The assay is described as follows: (§2) Compound was evaluated for in vitro inhibition of proliferation measured by inhibition of [3H]thymidine incorporation by HMVEC-L cells. It is filed as functional, Homo sapiens. Also noted: concentration or dose not given beside the values.
Details: not given
The procedure, abridged:
as §1
Background: Uptake of a labelled nucleoside into DNA is a usual measure of proliferation.
Broadly, the Inhibition is the share of the control response that was lost under treatment. `Cc1c(C)c2c(c(C)c1O)CCC(C)(CCO)O2` (stereo not drawn): the Inhibition worked out at 30%.
Consider `COc1ccc2cc(CC(=O)O)ccc2c1` [6-METHOXY-2-NAPHTHYLACETIC ACID], for which the Inhibition is 5%.
Regarding `Cc1c(C)c2c(c(C)c1O)CCC(C)(C(=O)O)O2` (stereo not drawn) [TROLOX], the Inhibition is on record as 20%.
For `COc1ccc2cc(CC(=O)OCCC3(C)CCc4c(C)c(O)c(C)c(C)c4O3)ccc2c1` (stereo not drawn), the Inhibition came out at 44%.

Another assay concerns HMVEC-L. The description is as §2. It is filed as functional. Set-up: concentration or dose not given beside the values. As to conditions: Homo sapiens, dose or concentration not given here. The procedure, abridged: as §1
Usually inhibition stands for the percentage by which the read-out fell short of the control. VITAMIN E [listing 2 of 2 here] had an inhibition of 22%.

The values above are taken from ChEMBL document CHEMBL1132417, “Novel esters and amides of nonsteroidal antiinflammatory carboxylic acids as antioxidants and antiproliferative agents” (J Med Chem, 1999).
